Here are results for 13 compounds from ChEMBL document CHEMBL1687701, “Discovery of N-Aryl Piperazines as Selective mGlu(5) Potentiators with Efficacy in a Rodent Model Predictive of Anti-Psychotic Activity” (ACS Med Chem Lett, 2010).

In data set [1] the target is Metabotropic glutamate receptor 5 (Rattus norvegicus) (UniProt P31424). Kind of data set: Positive allosteric modulation at rat mGluR5 receptor expressed in HEK293 cells assessed as glutamate-induced calcium fluorescence at 30 uM by Fluo-4/AM dye-based fluorescence assay in relative to glutamate. Type of data set: functional, cell-based.
Chain of Metabotropic glutamate receptor 5 (Rattus norvegicus) (P31424 21-1203 limits assumed): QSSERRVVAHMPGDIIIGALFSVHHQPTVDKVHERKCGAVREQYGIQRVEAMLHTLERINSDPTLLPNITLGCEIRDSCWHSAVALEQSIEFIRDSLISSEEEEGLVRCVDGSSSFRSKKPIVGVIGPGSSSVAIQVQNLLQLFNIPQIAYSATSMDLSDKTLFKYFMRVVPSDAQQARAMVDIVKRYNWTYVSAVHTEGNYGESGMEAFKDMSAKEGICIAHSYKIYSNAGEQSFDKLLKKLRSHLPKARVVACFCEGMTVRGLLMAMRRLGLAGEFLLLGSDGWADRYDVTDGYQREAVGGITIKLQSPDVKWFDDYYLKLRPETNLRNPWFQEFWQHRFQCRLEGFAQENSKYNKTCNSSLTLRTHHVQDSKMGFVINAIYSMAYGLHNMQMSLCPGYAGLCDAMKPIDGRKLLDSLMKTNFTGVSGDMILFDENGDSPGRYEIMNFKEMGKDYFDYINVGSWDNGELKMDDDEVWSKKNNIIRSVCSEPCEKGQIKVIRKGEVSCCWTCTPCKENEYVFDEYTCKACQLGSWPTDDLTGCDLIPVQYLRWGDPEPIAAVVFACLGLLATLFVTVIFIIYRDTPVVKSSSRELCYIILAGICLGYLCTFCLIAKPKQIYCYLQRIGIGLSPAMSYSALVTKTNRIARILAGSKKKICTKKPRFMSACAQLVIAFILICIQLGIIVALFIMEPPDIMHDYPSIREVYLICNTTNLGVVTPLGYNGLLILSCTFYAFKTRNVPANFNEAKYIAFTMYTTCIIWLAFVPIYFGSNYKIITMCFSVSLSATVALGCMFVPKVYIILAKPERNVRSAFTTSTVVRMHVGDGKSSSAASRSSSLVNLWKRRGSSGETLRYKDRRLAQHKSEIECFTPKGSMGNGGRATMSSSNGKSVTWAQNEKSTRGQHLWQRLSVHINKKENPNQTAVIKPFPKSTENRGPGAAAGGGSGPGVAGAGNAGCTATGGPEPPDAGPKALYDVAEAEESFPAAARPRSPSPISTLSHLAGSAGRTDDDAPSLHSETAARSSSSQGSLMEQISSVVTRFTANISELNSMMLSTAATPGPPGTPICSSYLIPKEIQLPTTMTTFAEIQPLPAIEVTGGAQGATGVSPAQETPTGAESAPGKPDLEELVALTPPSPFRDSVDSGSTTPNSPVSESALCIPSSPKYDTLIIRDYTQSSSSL
The target in data set [2] is T1, Metabotropic glutamate receptor 5 (Rattus norvegicus, UniProt P31424). Kind of data set: Positive allosteric modulation at rat mGluR5 receptor expressed in HEK293 cells assessed as glutamate-induced calcium fluorescence by Fluo-4/AM dye-based fluorescence assay. Type of data set: functional, cell-based.
T1 sequence (P31424 whole entry): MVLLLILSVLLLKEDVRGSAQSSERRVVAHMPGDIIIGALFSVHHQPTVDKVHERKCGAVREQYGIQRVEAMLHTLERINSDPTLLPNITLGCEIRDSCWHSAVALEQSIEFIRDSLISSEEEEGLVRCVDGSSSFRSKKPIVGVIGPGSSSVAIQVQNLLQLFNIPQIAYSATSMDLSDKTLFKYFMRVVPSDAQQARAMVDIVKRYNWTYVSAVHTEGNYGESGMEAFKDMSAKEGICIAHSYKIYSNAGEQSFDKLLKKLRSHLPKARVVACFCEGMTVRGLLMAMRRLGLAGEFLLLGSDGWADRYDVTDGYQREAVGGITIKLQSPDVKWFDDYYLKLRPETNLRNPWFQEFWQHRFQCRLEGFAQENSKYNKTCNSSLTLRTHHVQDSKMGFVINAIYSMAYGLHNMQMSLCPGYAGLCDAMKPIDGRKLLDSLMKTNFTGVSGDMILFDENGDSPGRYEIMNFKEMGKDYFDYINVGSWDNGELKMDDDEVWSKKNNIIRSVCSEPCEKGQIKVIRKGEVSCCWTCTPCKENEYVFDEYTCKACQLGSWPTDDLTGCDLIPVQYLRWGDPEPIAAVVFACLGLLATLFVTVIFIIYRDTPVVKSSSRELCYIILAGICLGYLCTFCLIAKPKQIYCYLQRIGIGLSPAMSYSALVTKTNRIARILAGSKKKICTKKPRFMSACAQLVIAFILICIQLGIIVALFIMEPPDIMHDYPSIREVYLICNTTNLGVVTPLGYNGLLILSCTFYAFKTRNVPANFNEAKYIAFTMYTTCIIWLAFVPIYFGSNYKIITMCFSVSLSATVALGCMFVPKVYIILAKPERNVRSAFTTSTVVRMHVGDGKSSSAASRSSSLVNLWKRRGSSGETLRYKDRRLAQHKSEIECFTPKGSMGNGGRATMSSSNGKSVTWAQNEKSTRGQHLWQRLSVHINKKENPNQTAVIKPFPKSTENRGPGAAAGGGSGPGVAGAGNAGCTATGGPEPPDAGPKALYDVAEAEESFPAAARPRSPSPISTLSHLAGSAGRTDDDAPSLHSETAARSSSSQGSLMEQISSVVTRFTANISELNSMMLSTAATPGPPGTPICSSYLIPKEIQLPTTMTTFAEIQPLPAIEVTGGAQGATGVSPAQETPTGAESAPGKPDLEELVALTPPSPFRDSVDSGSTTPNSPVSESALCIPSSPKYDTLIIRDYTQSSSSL
Data set [3] has as its target Metabotropic glutamate receptor 5 (Rattus norvegicus) (UniProt P31424). As to the kind of experiment: Positive allosteric modulation at mGluR5 in […] cells at 30 uM by Fluo-4/AM dye-based fluorescence assay. Type of data set: cell-based.
Data set [4] deals with Metabotropic glutamate receptor 7 (Rattus norvegicus) (UniProt P35400). As to the kind of experiment: Potentiation of rat mGluR7 receptor assessed as fold shift in glutamate concentration response curve at 10 uM relative to control.
Chain of Metabotropic glutamate receptor 7 (Rattus norvegicus) (P35400 whole entry): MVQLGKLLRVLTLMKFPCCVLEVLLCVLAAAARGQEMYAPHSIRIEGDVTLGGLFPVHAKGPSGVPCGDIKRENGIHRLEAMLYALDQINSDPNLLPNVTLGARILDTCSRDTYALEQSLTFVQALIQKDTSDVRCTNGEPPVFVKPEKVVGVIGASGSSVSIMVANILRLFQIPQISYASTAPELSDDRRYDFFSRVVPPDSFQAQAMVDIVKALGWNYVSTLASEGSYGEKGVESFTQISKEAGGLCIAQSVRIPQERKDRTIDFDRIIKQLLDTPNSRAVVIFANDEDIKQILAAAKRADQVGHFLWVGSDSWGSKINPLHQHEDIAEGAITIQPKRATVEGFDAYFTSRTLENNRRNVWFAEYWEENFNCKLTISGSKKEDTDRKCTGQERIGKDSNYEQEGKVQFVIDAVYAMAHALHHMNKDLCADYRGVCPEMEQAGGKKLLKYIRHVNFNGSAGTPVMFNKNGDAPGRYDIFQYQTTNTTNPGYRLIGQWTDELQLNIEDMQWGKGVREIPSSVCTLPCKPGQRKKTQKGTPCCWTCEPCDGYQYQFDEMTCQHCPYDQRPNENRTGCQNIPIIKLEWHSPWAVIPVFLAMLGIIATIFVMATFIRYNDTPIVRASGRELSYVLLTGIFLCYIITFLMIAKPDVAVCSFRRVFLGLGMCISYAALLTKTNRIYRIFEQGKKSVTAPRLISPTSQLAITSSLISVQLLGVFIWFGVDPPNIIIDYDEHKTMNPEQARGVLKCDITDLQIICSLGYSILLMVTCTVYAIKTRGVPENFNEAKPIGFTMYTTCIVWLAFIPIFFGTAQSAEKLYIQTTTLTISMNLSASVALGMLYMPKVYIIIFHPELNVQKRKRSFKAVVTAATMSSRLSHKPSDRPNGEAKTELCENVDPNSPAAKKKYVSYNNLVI
Data set [5] is described as follows: Metabolic stability in human liver microsome assessed as compound remaining after 60 mins by LC-MS-MS. It counts as ADME. As to conditions: liver microsomes, read-out: Stability.
The target of data set [6] is Metabotropic glutamate receptor 5 (Rattus norvegicus) (UniProt P31424). Kind of data set: Potentiation of rat mGluR5 receptor assessed as fold shift in glutamate concentration response curve at 10 uM relative to control.
Data set [7] has as its target Metabotropic glutamate receptor 3 (Rattus norvegicus) (UniProt P31422). As to the kind of experiment: Potentiation of rat mGluR3 receptor assessed as fold shift in glutamate concentration response curve at 10 uM relative to control.
For data set [8], the target named is Metabotropic glutamate receptor 5 (Rattus norvegicus) (UniProt P31424). As to the kind of experiment: Potentiation of rat mGluR5 expressed in HEK293 cells assessed as glutamate-induced calcium fluorescence at 10 uM by Fluo-4/AM dye-based fluorescence assay. It counts as functional, cell-based.
The subject of data set [9] is Plasma. Kind of data set: Plasma protein binding in Sprague-Dawley rat after 4 hrs by LC-MS-MS. Type of data set: ADME, cell-free.
The nature of data set [10]: Aqueous solubility of the compound in 0.01 N HCl buffer at pH 2 by HPLC. It counts as physicochemical.
Data set [11] has as its target Metabotropic glutamate receptor 5 (Rattus norvegicus) (UniProt P31424). Kind of data set: Displacement of [3H]3-methoxy-PEPy from rat mGluR5 receptor allosteric binding site at 30 uM. In short, it runs like this: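 Radioligand binding uses [3H]3-methoxy-PEPy at the mGluR5 allosteric site. Displacement is read at the highest compound concentration tested, 30 μM.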

The nature of data set [12]: Passive transcellular permeability of the compound by PAMPA. Type of data set: ADME. The settings on record: read-out: permeability. In general terms: In PAMPA a lipid-coated filter parts donor from acceptor wells.
The target of data set [13] is Metabotropic glutamate receptor 1 (Rattus norvegicus) (UniProt P23385). As to the kind of experiment: Potentiation of rat mGluR1 receptor assessed as fold shift in glutamate concentration response curve at 10 uM relative to control.
Data set [14] is described as follows: Metabolic stability in Sprague-Dawley rat liver microsome assessed as compound remaining after 60 mins by LC-MS-MS. The settings on record: liver microsomes, read-out: Stability. It counts as ADME. For orientation: Liver microsomes are a subcellular fraction often used to study metabolism.
In another data set the test system is Rattus norvegicus. As to the kind of experiment: Reversal of amphetamine-induced hyperlocomotion in Sprague-Dawley rat at 56.6 mg/kg, ip administered 30 mins before amphetamine challenge measured for 60 mins. On the set-up: dose 56.6 mg/kg. Type of data set: functional, organism-based. In short, it runs like this: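 Rats get vehicle or 56.6 mg/kg compound ip in 20% HP β-cyclodextrin 30 min before 1 mg/kg sc amphetamine, given at 60 min. Ambulations (beam breaks per 5 min interval) are counted for a further 60 min. Groups are 12−14 rats, shown as mean ± SEM, compared with the vehicle + amphetamine group by Dunnett's test.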

Data set [15] is described as follows: Aqueous solubility of the compound in 0.1 M citrate buffer at pH 4 by HPLC. Type of data set: physicochemical.
Data set [16] can be described thus: Aqueous solubility of the compound in 0.2M sodium phosphate buffer at pH 7.4 by HPLC. Type of data set: physicochemical.
Data set [17] has as its target Metabotropic glutamate receptor 6 (Rattus norvegicus) (UniProt P35349). As to the kind of experiment: Potentiation of rat mGluR6 receptor assessed as fold shift in glutamate concentration response curve at 10 uM relative to control.
For data set [18], the target named is Metabotropic glutamate receptor 4 (Rattus norvegicus) (UniProt P31423). As to the kind of experiment: Potentiation of rat mGluR4 receptor assessed as fold shift in glutamate concentration response curve at 10 uM relative to control.
Data set [19] concerns the target Metabotropic glutamate receptor 2 (Rattus norvegicus) (UniProt P31421). Kind of data set: Potentiation of rat mGluR2 receptor assessed as fold shift in glutamate concentration response curve at 10 uM relative to control.
For data set [20], the target named is Metabotropic glutamate receptor 8 (Rattus norvegicus) (UniProt P70579). As to the kind of experiment: Potentiation of rat mGluR8 receptor assessed as fold shift in glutamate concentration response curve at 10 uM relative to control.
Chain of Metabotropic glutamate receptor 8 (Rattus norvegicus) (P70579 whole entry): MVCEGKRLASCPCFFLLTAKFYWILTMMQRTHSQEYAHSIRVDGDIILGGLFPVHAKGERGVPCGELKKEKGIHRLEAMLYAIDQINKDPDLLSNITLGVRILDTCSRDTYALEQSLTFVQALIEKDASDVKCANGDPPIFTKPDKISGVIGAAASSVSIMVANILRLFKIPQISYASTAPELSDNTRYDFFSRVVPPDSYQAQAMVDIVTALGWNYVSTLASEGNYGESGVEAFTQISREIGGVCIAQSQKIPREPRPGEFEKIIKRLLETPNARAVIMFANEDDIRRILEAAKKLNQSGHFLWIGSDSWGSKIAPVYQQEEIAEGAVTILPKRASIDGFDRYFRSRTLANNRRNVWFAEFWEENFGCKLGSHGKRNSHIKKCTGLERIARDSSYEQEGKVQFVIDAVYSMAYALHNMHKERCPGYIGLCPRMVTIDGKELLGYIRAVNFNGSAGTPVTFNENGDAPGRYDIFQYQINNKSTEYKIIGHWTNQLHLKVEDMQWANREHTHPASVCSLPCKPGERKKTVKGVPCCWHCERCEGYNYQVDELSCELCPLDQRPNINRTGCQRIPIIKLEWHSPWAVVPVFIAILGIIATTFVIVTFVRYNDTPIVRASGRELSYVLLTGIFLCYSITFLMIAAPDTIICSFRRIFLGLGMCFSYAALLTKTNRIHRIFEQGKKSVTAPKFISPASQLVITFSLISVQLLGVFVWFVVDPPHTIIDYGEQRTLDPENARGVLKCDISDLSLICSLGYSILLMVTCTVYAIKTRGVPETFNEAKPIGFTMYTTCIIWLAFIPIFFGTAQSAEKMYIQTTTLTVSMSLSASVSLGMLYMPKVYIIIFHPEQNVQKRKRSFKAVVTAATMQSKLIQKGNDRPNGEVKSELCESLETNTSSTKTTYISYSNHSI
In data set [21] the test system is Plasma. As to the kind of experiment: Plasma protein binding in human after 4 hrs by LC-MS-MS. It counts as ADME, cell-free.
Data set [22] deals with T1, Metabotropic glutamate receptor 5. As to the kind of experiment: Negative allosteric modulation at rat mGluR5 receptor.

Calls of active or inactive are those of the source. The calls are words filed in the database; no cut-off is given here.

Chain of Metabotropic glutamate receptor 3 (Rattus norvegicus) (P31422 23-879 limits assumed): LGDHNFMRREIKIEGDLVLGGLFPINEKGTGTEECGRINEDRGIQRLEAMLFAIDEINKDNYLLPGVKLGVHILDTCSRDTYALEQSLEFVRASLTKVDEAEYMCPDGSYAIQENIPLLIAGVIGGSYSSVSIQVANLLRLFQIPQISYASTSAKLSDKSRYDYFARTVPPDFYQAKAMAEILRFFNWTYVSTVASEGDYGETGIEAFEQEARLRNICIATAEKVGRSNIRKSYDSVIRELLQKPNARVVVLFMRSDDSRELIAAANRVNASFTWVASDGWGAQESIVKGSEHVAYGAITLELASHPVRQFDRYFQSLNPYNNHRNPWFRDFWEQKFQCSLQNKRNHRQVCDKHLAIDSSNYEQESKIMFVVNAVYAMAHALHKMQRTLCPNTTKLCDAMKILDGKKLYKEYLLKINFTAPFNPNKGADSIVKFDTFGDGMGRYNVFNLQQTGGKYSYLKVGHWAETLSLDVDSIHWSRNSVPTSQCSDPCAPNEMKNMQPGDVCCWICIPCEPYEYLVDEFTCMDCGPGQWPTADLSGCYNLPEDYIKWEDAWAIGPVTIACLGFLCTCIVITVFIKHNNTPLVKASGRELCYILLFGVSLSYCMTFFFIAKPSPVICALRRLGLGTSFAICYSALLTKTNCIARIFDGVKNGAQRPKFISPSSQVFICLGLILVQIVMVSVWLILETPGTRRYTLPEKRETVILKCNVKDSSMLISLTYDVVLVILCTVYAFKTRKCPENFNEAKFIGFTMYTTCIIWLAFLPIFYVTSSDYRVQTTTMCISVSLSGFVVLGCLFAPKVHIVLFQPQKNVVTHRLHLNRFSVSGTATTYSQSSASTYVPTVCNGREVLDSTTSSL

As usually defined, the EC50 is the concentration that produces a half-maximal response. On to `O=C(COCc1ccccc1)N1CCN(c2nccs2)CC1`, for which the Activity in [1] came out at 30%. Besides, the EC50 in data set [2] (read-out: EC50) was more than 10 µM.

By solubility is commonly meant the concentration that dissolves in the medium under given conditions. On to `N#Cc1ccccc1N1CCN(C(=O)COCc2ccccc2)CC1`, for which the values for the Activity in data set [3] and in data set [1] were less than 10% and 78%, respectively. Moreover, the result in data set [4], in data set [7], in data set [11], in data set [13], in data set [17] and in data set [18] was inactive. Moreover, the outcome in data set [19] and in data set [20] was inactive. In addition, the remaining at 1 h in data set [5] and in data set [14] was less than 5% each time. Besides, the fold change (FC) in [6] was found to be 12. Also, the outcome (in [8]; in the data set with Rattus norvegicus) was Active. Moreover, the PPB in the data set with Plasma [9] is given as 90%; with Plasma [21], 94%. Moreover, the solubility in [10], in data set [15] and in data set [16] was more than 80 µM each time. In data set [12], the Papp was 2.2 ×10⁻⁶ cm/s. The EC50 in data set [2] (read-out: EC50) was 1.6 µM.

As to `O=C(COCc1ccccc1)N1CCN(c2ncccn2)CC1`, the EC50 result in [2] (hek293) is reported as “Not Active”.

What is called IC50 is the midpoint of a concentration-inhibition curve. Regarding `O=C(N1CCN(c2ccccn2)CC1)C12CC3CC(CC(C3)C1)C2`, the IC50 in data set [22] amounted to 0.99 µM.

Regarding `COC(=O)c1ccccc1N1CCN(C(=O)COCc2ccccc2)CC1`, in data set [1], the Activity worked out at 51%. For the same compound, the EC50 in data set [2] (read-out: EC50) was more than 10 µM.

In the case of `O=C(COCc1ccccc1)N1CCN(c2ncccc2C(F)(F)F)CC1`, the Activity in data set [1] stood at 70%. Besides, in data set [2] (read-out: EC50), the EC50 amounted to 4.3 µM.

In the case of `O=C(COCc1ccccc1)N1CCN(c2ccccc2[N+](=O)[O-])CC1`, in data set [1], the Activity amounted to 81%. Moreover, the concentration for a half-maximal effect (EC50) in [2] (read-out: EC50) amounted to 1.8 µM.

Take `O=C(COCc1ccccc1)N1CCN(c2ccccc2Cl)CC1`: the Activity in [1] came out at 90%. For the same compound, the EC50 in [2] (read-out: EC50) turned out to be 0.82 µM.

Turning to `O=C(COCc1ccccc1)N1CCN(c2nc3ccccc3s2)CC1`, in [1], the Activity was found to be 66%. In addition, the EC50 in data set [2] (read-out: EC50) was more than 10 µM.

For the compound `O=C(COCc1ccccc1)N1CCN(c2ccccn2)CC1`, the Activity in data set [1] was 86%. Moreover, the EC50 in data set [2] (read-out: EC50) turned out to be 5.4 µM.

With `COc1ccccc1N1CCN(C(=O)COCc2ccccc2)CC1`, the Activity in data set [1] is 86%. Moreover, in data set [2] (read-out: EC50), the EC50 came out at 9.2 µM.

For the compound `O=C(COCc1ccccc1)N1CCN(c2cccnc2)CC1`, in data set [2] (hek293), the EC50 result is recorded as “Not Active”.

`N#Cc1cccnc1N1CCN(C(=O)COCc2ccccc2)CC1`: the Activity in data set [1] was determined as 33%. Also, the concentration giving a half-maximal response (EC50) in data set [2] (read-out: EC50) is more than 10 µM.
